{"source": "paper PMC3073091", "about": "(Chromatographia, 2011)", "key": {"[1]": {"experiment": "pilot pharmacokinetic study in rats after intravenous administration", "assay_type": "in vivo, rat", "how_it_was_run": "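Male Wistar rats (13–15 weeks, 200–220 g) were fasted overnight with free water access. They received 3 mg kg−1 i.v. in 0.9% saline. Under thiopental (70 mg kg−1), blood was taken by decapitation at 5, 10, 30, 60, 120 and 240 min (n = 5 per time). Serum was stored at −30 °C, then 100 µL was extracted into ethyl acetate with internal standard for LC–MS–MS. Non-compartmental analysis used mean concentrations: t1/2 = 0.693/λz, Cl = dose/AUC0-inf, Vss = D·AUMC/AUC².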"}, "[2]": {"experiment": "stability of DL76 in rat serum QC samples under storage and process conditions", "assay_type": "in vitro ADME", "conditions": "bench top, post preparative, freeze/thaw, long term"}, "human H3 receptor": {"target": "human H3 receptor", "conditions": "read-out: hKi; human H3 receptor stably expressed in CHO-K1 cells; preliminary pharmacological studies; cited from earlier work"}, "[3]": {"conditions": "male, Wistar, rat, serum, iv, 3 mg/kg"}}}
{"smiles": "CC(C)(C)c1ccc(OCCCN2CCCCC2)cc1", "note": "[DL76, 1-[3-(4-tert-butylphenoxy)propyl]piperidine]", "values": [{"measurement": "clearance", "setting": "[1]; [3]", "result": 217, "unit": "mL/min/kg"}, {"measurement": "half-life", "setting": "[1]; [3]", "result": 1.41, "unit": "h"}, {"measurement": "serum concentration of DL76 in a representative rat serum sample", "setting": "[1]; rat serum after i.v. 3 mg kg^−1, time not stated", "result": 67.82, "unit": "ng/mL"}, {"measurement": "stability in rat serum (all storage and process tests)", "setting": "[2]", "result": "good stability"}, {"measurement": "Ki", "setting": "human H3 receptor", "result": "22 ± 3", "unit": "nM"}]}
